From PubChem
T cruzi inh: T. cruzi replication inhibition; T. cruzi beta-gal in NIH3T3, luminescence, 90 h; 1.4% of 300,000 active; inhibition, % (concentration not given with the values);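 active means mean inhibition across valid replicates above about 55%, limit read from the data; inconclusive means mean below that limit but half or more replicates reach it; inactive means mean below it, under half of replicates reach it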;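 further: signal also drops with host cell toxicity which is not excluded here; 0% = plate median of DMSO wells and 100% = zero luminescence signal; higher percent means less beta-gal luminescence so fewer parasites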
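System: NIH/3T3 fibroblasts plus reporter T. cruzi. Medium: DMEM plus 2% FBS. Probe or stimulus: 5000 reporter trypomastigotes per well. Compound: single 50 nL compound addition per well in DMSO. Incubation: co-culture of at least 90 h after 3 h attachment. Detection: GalScreen β-gal luminescence, detergent lysis, 60 min. Evaluation: parasite load inhibition, %.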
CSC inhib: blocks cancer stem cells | cancer stem cell-like cells viability, luminescence | inhibition, % at 7.5 µM | 1.1% of 300,000 active | AID 2717; in the data active means inhibition above about 75%; inconclusive means no clear call, values can overlap the other calls; tested in HMLE shEcad cells
UPR CHOP act: apoptotic UPR (CHOP) activation; CHO-CHOP luciferase reporter, luminescence; percent of tunicamycin response over DMSO baseline; activation, % at 10 µM; 0.34% of 330,000 active;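 active means at 10 µM dose, activation of 40% or more, normalized to positive control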;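 further: 100% = tunicamycin at 10 µg/mL and 0% = DMSO alone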
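Assay system: CHO cells with stable CHOP pathway luciferase reporter; Buffer or medium: F12 plus 10% serum; Times: 16-18 h cell attachment, then 6 h compound exposure, 37 °C; Signal: luciferase luminescence; Read-out basis: percent activation relative to tunicamycin control; Control set: tunicamycin high control, DMSO low control.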
Mdm2 MdmX PPI: human Mdm2/MdmX binding inhibition | O15151+Q00987 | SaOS-2 split-luciferase Mdm2/MdmX complementation, luminescence | inhibition, % at 8 µM | 3% of 330,000 active | AID 485346;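 active means inhibition of at least 50% at 8 µM in the primary screen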
Target sequence (O15151 whole entry, looked up): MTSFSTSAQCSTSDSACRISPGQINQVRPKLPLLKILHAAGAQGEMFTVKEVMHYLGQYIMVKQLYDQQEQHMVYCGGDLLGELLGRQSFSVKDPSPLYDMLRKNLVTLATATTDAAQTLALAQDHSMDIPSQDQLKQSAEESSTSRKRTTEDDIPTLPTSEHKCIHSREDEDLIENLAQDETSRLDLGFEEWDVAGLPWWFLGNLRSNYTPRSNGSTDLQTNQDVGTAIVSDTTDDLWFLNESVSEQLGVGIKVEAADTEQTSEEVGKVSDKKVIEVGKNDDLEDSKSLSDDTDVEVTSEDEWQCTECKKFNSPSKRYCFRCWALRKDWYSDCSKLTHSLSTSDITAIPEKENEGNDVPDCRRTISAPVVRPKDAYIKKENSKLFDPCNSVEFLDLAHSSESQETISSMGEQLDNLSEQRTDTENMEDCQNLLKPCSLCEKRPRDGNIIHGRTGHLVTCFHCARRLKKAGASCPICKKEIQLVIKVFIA
Target sequence (Q00987 whole entry, looked up): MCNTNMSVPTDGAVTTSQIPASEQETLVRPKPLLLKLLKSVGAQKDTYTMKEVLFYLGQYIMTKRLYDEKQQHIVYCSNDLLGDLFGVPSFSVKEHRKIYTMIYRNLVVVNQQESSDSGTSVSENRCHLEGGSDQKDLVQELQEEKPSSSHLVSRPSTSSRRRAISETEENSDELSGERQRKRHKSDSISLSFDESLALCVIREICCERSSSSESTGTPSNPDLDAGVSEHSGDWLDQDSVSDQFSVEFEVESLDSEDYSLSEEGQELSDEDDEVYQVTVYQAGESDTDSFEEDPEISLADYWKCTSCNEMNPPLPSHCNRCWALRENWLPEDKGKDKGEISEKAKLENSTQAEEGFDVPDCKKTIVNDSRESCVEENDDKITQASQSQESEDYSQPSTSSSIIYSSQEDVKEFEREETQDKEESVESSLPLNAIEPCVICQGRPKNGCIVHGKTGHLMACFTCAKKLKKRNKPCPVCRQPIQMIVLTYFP
Beta cell apopt: blocks beta cell apoptosis; INS-1E cytokine-induced death, ATP luminescence, 48 h; percent of positive-control rescue, neutral wells zero; protection from apoptosis, % (test concentration not listed); 0.8% of 300,000 active;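 active means Every replicate reaches about 75%, or at least half do and their mean reaches it too, limit read from the data; inconclusive means At least half of replicates reach the limit but their mean does not; inactive means Under half of replicates reach the limit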;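 further: 0% = cytokine-treated negative control wells and 100% = positive control rescue; higher means more ATP so stronger rescue from cytokine killing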
XBP1 UPR activ: adaptive UPR (XBP1) activation | CHO-XBP1 luciferase reporter, IRE1-XBP1 UPR activation, luminescence; percent of tunicamycin response, DMSO as zero | activation, % at 20 µM | 0.33% of 330,000 active;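 active means versus positive control, 20 µM dose yields 30% or more activation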;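 further: 100% = tunicamycin at 10 µg/mL and 0% = DMSO only wells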
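Material: CHO cell line with stable XBP1 luciferase reporter; schedule: 16-18 h cell attachment at 37 °C, then 6 h compound exposure; signal: glow luminescence from Steady-Glo reagent; medium: serum-containing F12 medium, 10% FBS; benchmarks: tunicamycin 10 µg/mL and vehicle-only wells; read-out: percent activation relative to tunicamycin reference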
Mdm2-MdmX conf: confirmation of human Mdm2/MdmX interaction inhibitors | AID 489028 | Mdm2-MdmX binding, luminescent assay | 55% of 10,000 active | inhibition, % at 8 µM | shares compounds with Mdm2 MdmX PPI; in the data active means inhibition above about 40%
Full FLuc ctr: counter-screen for Mdm2/MdmX inhibitors: full-length luciferase | inhibition, % at 8 µM | 77% of 6,200 active | SaOS-2 full-length luciferase counterscreen, luminescence | shares compounds with Mdm2 MdmX PPI | AID 504607;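 active means mean inhibition at 8 µM reaching about 37%, which flags the compound as non-specific, limit read from the data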;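 further: p53-null SaOS-2 cells with luciferase driven by a doxycycline-inducible promoter; compound on cells about two nights before reading with doxycycline added after day one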
* = called active by the depositor; ? = inconclusive; nt = not tested or not shown. A selection: hits, their analogues and other compounds. The true share with any hit is near 5%.

SMILES	T cruzi inh	CSC inhib	UPR CHOP act	Mdm2 MdmX PPI	Beta cell apopt	XBP1 UPR activ	Mdm2-MdmX conf	Full FLuc ctr
CCOc1cc(NC(=O)c2ccccc2C)c(OCC)cc1NC(=O)C1=Cc2ccccc2OC1	4	nt	0	62*	1	5	16	nt
COC(=O)c1cccc2c1-c1ccccc1/C2=N/O	-20	-10	-1	84*	-7	2	76*	37*
CC(=O)Oc1c(C)cc(Cl)cc1C(=O)Nc1ccc([N+](=O)[O-])cc1Cl	48	120*	34	99*	106*	14	81*	28
CC(C)(C)c1nn(-c2ccccc2)c2[nH]c(=O)c(CNCc3ccc4c(c3)OCO4)cc12	8	nt	2	92*	nt	11	80*	64*
CCCn1nc(C(=O)Nc2nc(-c3ccccn3)cs2)c2ccccc2c1=O	nt	nt	18	62*	66	16	50*	53*
Cc1onc(-c2c(Cl)cccc2Cl)c1C(=O)Nc1nccs1	-22	2	2	19	4	-3	nt	nt
Cc1ccc(OCCNC(=O)c2cccc(S(=O)(=O)NCc3ccccc3)c2)cc1	nt	nt	-1	60*	nt	0	77*	54*
COc1ccc(-n2nc(C(=O)NCC(=O)Nc3ccccn3)c3ccccc3c2=O)cc1Cl	-4	nt	15	88*	nt	6	17	nt
CC1(C)CC2CC(C)(CN2C(=O)c2cc(-c3ccccc3O)on2)C1 (stereo not drawn)	17	68	3	64*	-1	1	36	67*
Nc1ccc(C#Cc2ccc3c(=O)c4ccccc4oc3c2)cc1	-16	52	5	-19	-6	7	nt	nt
COc1cc(C#Cc2c(-c3cncn3C)n(C)c3ccc(-c4cnc(N5CCOCC5)nc4)cc23)cc(OC)c1	nt	nt	19	81*	15	7	14	nt
COc1cc(CNc2ccccc2)c([N+](=O)[O-])cc1OC	-6	-15	0	-7	2	4	nt	nt
COc1ccccc1C(=O)Nc1ccc(OCC(=O)N2CC(C)OC(C)C2)cc1 (stereo not drawn)	nt	-3	-1	8	-1	-2	nt	nt
Cc1nn(-c2ccccc2)c2c1C(c1ccc([N+](=O)[O-])cc1)N1C(=N2)C(=O)Nc2ccccc21 (stereo not drawn)	26	8	2	22	20	0	nt	nt
Cc1oc(C(=O)O)cc1COc1ccc2c(C)cc(=O)oc2c1	-15	-13	2	25	-3	-3	nt	nt
N#CCOC(=O)C1CCN(S(=O)(=O)c2ccc3c(c2)OCCO3)CC1	14	-4	0	30	-5	-1	nt	nt
Cc1nnc2sc(SCC(=O)Nc3nccs3)nn2c1=O	1	-5	0	17	6	2	nt	nt
O=C(COC(=O)c1cc([N+](=O)[O-])ccc1N1CCOCC1)c1ccc(Br)cc1	21	-6	1	21	2	3	nt	nt
COc1ccc(C(c2nnnn2Cc2ccccc2)N2CCN(c3ccccc3)CC2)cc1 (stereo not drawn)	13	-4	-2	15	1	-4	nt	nt
CC(=O)Nc1ccc(-c2sc(Nc3cccc4ccccc34)n[n+]2-c2ccccc2)cc1	46	3	1	-1	-10	0	nt	nt
COc1cc(C(=O)N(Cc2cccc(Cl)c2)C2CCS(=O)(=O)C2)cc(OC)c1OC (stereo not drawn)	-7	-11	-2	2	nt	0	nt	nt
COc1ccccc1NC(=O)Cn1nnc(-c2ccccc2NC(=O)c2cnccn2)n1	0	-9	2	52*	-4	3	17	nt
CCOc1ccc(NS(=O)(=O)c2ccc(-c3cnc(C4CC4)o3)cc2)cc1	-1	-13	-1	57*	-2	-3	57*	52*
COCc1ccc(CN2CCC(C(=O)Nc3cccc(-c4cccc(Cl)c4)c3)CC2)o1	17	0	2	78*	-1	0	54*	58*
COc1ccc(C(=O)OCC(=O)c2c[nH]c3ccccc23)c(OC)c1	nt	4	6	-82	-7	3	nt	nt
SMILES	T cruzi inh	CSC inhib	UPR CHOP act	Mdm2 MdmX PPI	Beta cell apopt	XBP1 UPR activ	Mdm2-MdmX conf	Full FLuc ctr
COc1ccc(CCNC(=O)/C=C/c2ccc(C)cc2)cc1OC	-5	-16	-2	23	-1	2	nt	nt
O=C(/C=C/NNC(=O)c1ccccc1O)c1ccccc1	-18	18	1	57*	5	0	13	nt
Cc1ccc(/C=C2\SC(=S)N(CCCC(=O)Nc3ccccn3)C2=O)cc1	3	8	-11	69*	-10	-8	68*	52*
O=C(/C=C/c1ccccc1)OCCCN=C1NS(=O)(=O)c2ccccc21	-81	-7	-1	-21	nt	-1	nt	nt
COc1ccc(-c2cc(C(=O)N3CCN(c4ccccc4O)CC3)c3ccccc3n2)cc1	nt	18	9	19	9	6	nt	nt
COc1cc2c(cc1OC)C(c1cccs1)N(C(=O)c1cccnc1)CC2 (stereo not drawn)	-33	2	0	56*	8	0	58*	73*
COC(=O)C1CCN(C(=O)COc2ccc(N(C)S(=O)(=O)c3ccc(C)cc3)cc2)CC1	nt	nt	-3	16	-4	-1	nt	nt
COc1ccc(S(=O)(=O)N(C)c2ccc(C(=O)Nc3cccnc3)cc2)cc1OC	0	-8	1	20	-4	-8	nt	nt
COc1ccc(-c2cc(C(=O)N(C)Cc3nc4ccccc4c(=O)[nH]3)c3ccccc3n2)cc1OC	nt	23	3	52*	12	-2	12	nt
Cc1c(NC(=O)CSc2nnc3c4ccccc4n(CCc4ccccc4)c3n2)c(=O)n(-c2ccccc2)n1C	33	38	-4	100*	4	-6	90*	52*
CSc1ccc(NC(=O)NCCCN2CCC(Cc3ccccc3)CC2)cc1	10	26	1	61*	10	1	16	nt
Brc1ccc2ncnc(Nc3ccc(N4CCOCC4)cc3)c2c1	62*	-3	-2	62*	-9	-1	66*	26
Cc1ccc(C(=O)N/C(=C/c2ccc(-c3ccc([N+](=O)[O-])cc3)o2)C(=O)NCCCN(C)C)cc1	50	10	1	64*	nt	-1	26	nt
